Experimental data reported in article PMC2818804 (Journal of medicinal chemistry, 2010).
≈ marks a conversion by molar mass, not a printed value.

How the values were obtained:
[1] = kinetic solubility analysis; type: physicochemical; settings: aqueous medium (not further specified)
Method in brief: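 Solubility determined by quantitative nitrogen detection. Three separate experiments; average intra-assay %CV 4.5%.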

[2] = target: hPK, M2 (pyruvate kinase, human M2 isoform, PKM2) (Homo sapiens, UniProt P14618); test: luminescent pyruvate kinase-luciferase coupled assay; type: biochemical; settings: read-out: hPK, M2 AC50, three separate experiments
firefly luciferase = firefly luciferase counter-assay; type: biochemical
PKM2 = PKM2 (Homo sapiens, UniProt P14618); test: steady-state kinetics of PEP and ADP in the PK-LDH coupled assay; type: biochemical; settings: in the presence of activator (10 μM); PEP varied
Chain of PKM2 (P14618 whole entry): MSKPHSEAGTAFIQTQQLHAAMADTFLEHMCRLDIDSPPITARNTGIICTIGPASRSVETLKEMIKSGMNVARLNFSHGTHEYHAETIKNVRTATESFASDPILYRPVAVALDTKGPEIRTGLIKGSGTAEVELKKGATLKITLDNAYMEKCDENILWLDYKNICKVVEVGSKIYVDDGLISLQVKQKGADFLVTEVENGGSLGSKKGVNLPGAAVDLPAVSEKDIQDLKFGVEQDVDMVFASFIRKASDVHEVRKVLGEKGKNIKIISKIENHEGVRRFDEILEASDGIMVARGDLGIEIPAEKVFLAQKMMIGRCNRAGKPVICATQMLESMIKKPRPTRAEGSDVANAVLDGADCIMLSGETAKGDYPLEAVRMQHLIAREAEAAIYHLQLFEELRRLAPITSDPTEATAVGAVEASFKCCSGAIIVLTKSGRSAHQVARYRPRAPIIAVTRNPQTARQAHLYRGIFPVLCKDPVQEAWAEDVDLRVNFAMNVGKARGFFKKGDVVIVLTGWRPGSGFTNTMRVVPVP

Chain of hPK, M2 (pyruvate kinase, human M2 isoform, PKM2) (P14618 whole entry, canonical isoform): as the sequence (P14618 whole entry) above

Row | solubility [1] | SMILES | also measured
1 | 15.1 µg/mL (≈ 32.7 µM) | COc1cc(F)c(S(=O)(=O)N2CCCN(S(=O)(=O)c3cccc(N)c3)CC2)c(F)c1 [compound 57] | 
2 |  | O=S(=O)(N[C@H]1CC[C@H](NS(=O)(=O)c2c(F)cccc2F)CC1)c1ccc2c(c1)OCCO2 [compound 40] | AC50 [2]: 2110 nM
3 |  | COc1ccc(S(=O)(=O)N2CCN(S(=O)(=O)c3ccc4c(c3)OCCO4)CC2)cc1 [compound 2] | activation of firefly luciferase (firefly luciferase): did not activate; Vmax (PKM2): 265 pmols/min
4 | 2.7 µg/mL (≈ 5.69 µM) | O=S(=O)(c1ccc2c(c1)OCCO2)N1CCCN(S(=O)(=O)c2c(F)cccc2F)CC1 [compound 34] | 
5 | 3 µg/mL (≈ 7.19 µM) | Nc1cccc(S(=O)(=O)N2CCN(S(=O)(=O)c3c(F)cccc3F)CC2)c1 [compound 56] | 
6 | < 0.5 µg/mL | O=S(=O)(c1ccc2c(c1)OCCO2)N1CCN(S(=O)(=O)c2c(F)cccc2F)CC1 [compound 10] | 
